According to publication PMC5743405 (International Journal of Oncology, 2017):
Entries after “also recorded” stand apart in the source; their conditions may differ. Read-outs that look alike come from different tables or passages of the source.

How the values were obtained:
[1] = test system: ADCYAP1R1; test: PathHunter β-arrestin; format: cell-based; settings: 6 μM
Summary of the method: (§1)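 β-Arrestin recruitment assay: the enzyme acceptor is fused to β-arrestin and the ED fragment to the GPCR. Recruitment restores β-galactosidase, read by chemiluminescence. % activity = 100% × (test − vehicle)/(max control ligand − vehicle). % inhibition = 100% × (1 − (test − vehicle)/(EC80 control − vehicle)). An agonist hit needs >30% activity and RLU > baseline + 3×SD. An antagonist hit needs >35% inhibition and RLU < EC80 RLU − 3×SD.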

[2] = test system: CALCRL-RAMP1; test: PathHunter β-arrestin; format: cell-based; settings: antagonist mode, 6 μM
Summary of the method: as §1

[3] = test system: CCR1; test: PathHunter β-arrestin; format: cell-based; settings: antagonist mode, 6 μM
Summary of the method: as §1

[4] = test system: CCR8; test: PathHunter β-arrestin; format: cell-based; settings: antagonist mode, 6 μM
Summary of the method: (§2)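 Engineered cells express the receptor fused to one β-galactosidase fragment (ED) and β-arrestin fused to the complementing fragment (EA). Receptor activation recruits β-arrestin, which restores enzyme activity, and this is read by chemiluminescence (RLU). Agonist % activity is 100% × (test − vehicle)/(maximal control ligand − vehicle). Antagonist mode is challenged with an EC80 control agonist, and % inhibition is 100% × (1 − (test − vehicle)/(EC80 − vehicle)). Hits require >30% activity or >35% inhibition, plus a 3×SD RLU margin.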

[5] = test system: CRHR2; test: PathHunter β-arrestin; format: cell-based; settings: antagonist mode, 6 μM
Summary of the method: as §2

[6] = test system: DRD3; test: PathHunter β-arrestin; format: cell-based; settings: 6 μM
Summary of the method: as §2

[7] = test system: DRD4; test: PathHunter β-arrestin; format: cell-based; settings: 6 μM
Summary of the method: as §2

[8] = test system: EDG6; test: PathHunter β-arrestin; format: cell-based; settings: 6 μM
Summary of the method: as §2

[9] = test system: EDNRB; test: PathHunter β-arrestin; format: cell-based; settings: antagonist mode, 6 μM
Summary of the method: as §2

[10] = test system: F2R; test: PathHunter β-arrestin; format: cell-based; settings: agonist mode, 6 μM
Summary of the method: as §2

[11] = test system: FFAR1; test: PathHunter β-arrestin; format: cell-based; settings: agonist mode, 6 μM
Summary of the method: as §2

[12] = test system: GPR120; test: PathHunter β-arrestin; format: cell-based; settings: 6 μM
Summary of the method: (§3)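 Vendor-run (DiscoveRx) PathHunter enzyme fragment complementation. β-Arrestin carries the EA fragment and the receptor carries ED; recruitment restores β-gal activity, read by chemiluminescence (RLU). Agonist % activity = vehicle-subtracted RLU relative to max control ligand (gpcrMAX) or to vehicle (orphanMAX). Antagonist % inhibition = 100% × (1 − vehicle-subtracted sample RLU / vehicle-subtracted EC80 agonist control RLU).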

[13] = test system: LHCGR; test: PathHunter β-arrestin; format: cell-based; settings: antagonist mode, 6 μM
Summary of the method: as §3

[14] = test system: MC3R; test: PathHunter β-arrestin; format: cell-based; settings: 6 μM
Summary of the method: as §3

[15] = test system: NPFFR1; test: PathHunter β-arrestin; format: cell-based; settings: 6 μM
Summary of the method: as §3

[16] = test system: NPSR1B; test: PathHunter β-arrestin; format: cell-based; settings: agonist mode, 6 μM
Summary of the method: as §3

[17] = test system: NPY1R; test: PathHunter β-arrestin; format: cell-based; settings: antagonist mode, 6 μM
Summary of the method: as §3

[18] = test system: P2RY11; test: PathHunter β-arrestin; format: cell-based; settings: 6 μM
Summary of the method: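 β-Arrestin recruitment to GPCR read by β-galactosidase fragment complementation and chemiluminescence. Agonist: % = 100 × (test − vehicle)/(max control ligand − vehicle), hit at >30% and RLU > baseline + 3 SD. Antagonist, against EC80 agonist: % inhibition = 100 × (1 − (test − vehicle)/(EC80 − vehicle)), hit at >35% and RLU < EC80 − 3 SD.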

[19] = test system: PTHR2; test: PathHunter β-arrestin; format: cell-based; settings: antagonist mode, 6 μM
[20] = test system: orphan receptors; test: orphanMAX β-arrestin panel, agonist mode; format: cell-based; settings: summary of Table III
[21] = test system: MUC5B; test: TriCEPS ligand-receptor capture; format: binding, human; settings: 10 μg/ml PRP-1
[22] = test system: MUC5B; test: MUC5B ELISA, JJ012 cell lysates; format: cell-based; settings: PRP-1 at 1 μg/ml; human JJ012 cell lysates
Summary of the method: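 Cells trypsinized at confluency and seeded in 6-well clusters at 1×10^6 cells/ml. Test compound added to experimental wells only, controls untreated. Overnight at 37°C, 5% CO2. Cells washed in ice-cold PBS with protease inhibitor, lysed in buffer with protease inhibitor (1:100), scraped and spun at 15,000 × g, 4°C. Protein measured in supernatant. MUC5B quantified with a commercial human MUC5B ELISA kit.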

[23] = test system: TLR1; test: western blot, JJ012 cells; format: cell-based, human; settings: vs untreated control, overnight incubation
Summary of the method: (§4)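 JJ012 cells seeded at 1×10^6 cells/ml in 6-well clusters and incubated overnight at 37°C, 5% CO2 with or without test compound. Lysed with protease inhibitor (1:100) and centrifuged at 15,000 × g, 4°C. Protein loaded at 20 μg/lane with reducing agent, run on polyacrylamide gel, transferred to PVDF, probed with rabbit anti-TLR primaries and HRP-linked secondaries.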

[24] = test system: TLR2; test: western blot, JJ012 cells; format: cell-based, human; settings: vs untreated control, overnight incubation
Summary of the method: as §4

[25] = test system: TLR10; test: western blot, JJ012 cells; format: cell-based, human; settings: vs untreated control, overnight incubation
[26] = test system: TICAM2 (TRAM); test: western blot, JJ012 cells; format: cell-based, human; settings: vs untreated control, overnight incubation
[27] = test system: MUC5B; test: RT2 qPCR primer assay, JJ012 cells; format: cell-based, human; settings: 1 μg/ml PRP-1; heat map, vs nontreated control, technical triplicates
Summary of the method: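 RNA extracted from treated and control JJ012 cells, checked by spectrophotometry and reverse transcribed. SYBR Green qPCR with custom primer assays on three samples in technical triplicates. Ct normalized to the average of GAPDH and ACTB. Fold change vs control by 2^−ΔΔCt, shown as a heat map of average Ct.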

[28] = test system: G1/S phase cell cycle progression; settings: chondrosarcoma, cited from earlier work
[29] = test system: TET1/2 and SOCS3; settings: human chondrosarcoma; ref previously reported ([8],[9]); cited from earlier work

For Proline rich polypeptide 1 [PRP-1], the “% Activity” value ([1]; agonist mode) was 1%, the “% Inhibition” value ([1]; antagonist mode) was −6% and the “% Inhibition” value [2] was 4%. The “% Inhibition” value [3] was −3%, the “% Inhibition” value [4] was −4% and the “% Inhibition” value [5] was −2%. For the same substance, the “% Activity” value ([6]; agonist mode) was 2%, the “% Inhibition” value ([6]; antagonist mode) was −15% and the “% Activity” value ([7]; agonist mode) was 3%. The “% Inhibition” value ([7]; antagonist mode) was −2%, the “% Activity” value ([8]; agonist mode) was −2% and the “% Inhibition” value ([8]; antagonist mode) was 4%. The “% Inhibition” value [9] was −1%, the “% Activity” value [10] was −2% and the “% Activity” value [11] was 3%. For the same substance, the “% Activity” value ([12]; agonist mode) was 1%, the “% Inhibition” value ([12]; antagonist mode) was −6% and the “% Inhibition” value [13] was −15%. For the same substance, the “% Activity” value ([14]; agonist mode) was 3%, the “% Inhibition” value ([14]; antagonist mode) was −6% and the “% Activity” value ([15]; agonist mode) was 3%. The “% Inhibition” value ([15]; antagonist mode) was −3%, the “% Activity” value [16] was 2% and the “% Inhibition” value [17] was 4%. For the same substance, the “% Activity” value ([18]; agonist mode) was 1%, the “% Inhibition” value ([18]; antagonist mode) was −12% and the “% Inhibition” value [19] was −1%. The orphan receptor agonism [20] was “neither that this peptide was agonist for orphan receptors”, the binding partner detection [21] was “detected MUC5B as binding partner with 10 μg/ml PRP-1 treatment” and the “MUC5B presence in cell lysates” value [22] was 440 ng/mL. For the same substance, the protein expression [23] was “strong upregulation; also recorded: upregulated protein expression of TLR1 and TLR2 in dose-dependent manner”, the protein expression [24] was “strong upregulation; also recorded: upregulated protein expression of TLR1 and TLR2 in dose-dependent manner” and the protein expression [25] was “no indication of PRP-1 effect”. For the same substance, the protein expression [26] was “upregulated in dose-dependent manner”, the gene expression [27] was “high expression; also recorded: the most upregulation after the treatment with 1 μg/ml” and the cell cycle progression ([28]; ref [4],[5]) was “halting G1/S phase cell cycle progression”. The cell cycle progression ([28]; ref [6]) was “halts cell cycle progression in G1/S transition” and the “expression of TET1/2 and SOCS3” value [29] was “significant upregulation”.
